Screening results as filed in PubChem.
Sampled rows, rich in hits. Any-hit rate of the full collection: about 2.5%.
SENP1 inh = SENP1 (human) catalytic domain inhibition; AID 624204; recombinant SENP1 catalytic domain, CyPet-SUMO1-YPet FRET cleavage; Q9P0U3; actives 0.21% (n = 360,000); inhibition, % at 10 µM;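 active means inhibition at least 30% at 10 µM, raw YFP signal under a set limit, fluorescence ratio 0.5 to 1.5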
Target sequence (Q9P0U3 419-644 limits assumed): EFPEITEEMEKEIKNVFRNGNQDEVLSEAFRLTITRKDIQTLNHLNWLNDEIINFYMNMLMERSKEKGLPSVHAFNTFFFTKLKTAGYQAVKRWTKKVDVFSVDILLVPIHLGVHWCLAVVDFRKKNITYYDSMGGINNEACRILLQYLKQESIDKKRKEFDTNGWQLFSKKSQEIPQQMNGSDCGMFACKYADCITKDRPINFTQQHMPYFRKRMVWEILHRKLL
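material = recombinant human SENP1 catalytic domain, His6-tagged | quantity = 20 pM enzyme | reagent = 25 nM SUMO1 FRET substrate | compound dosing = 10 µM single point, 0.5% DMSO | timing = 50 min enzyme reaction, room temperature, light-protected | detection = FRET, CFP and YFP emission | control set = no-enzyme low, enzyme-DMSO high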
SENP6 block = blocks the human protease SENP6; Q9GZR1; Recombinant SENP6 catalytic domain, aminoluciferin luminescence; inhibition, % at 10 µM; actives 1.8% (n = 330,000); AID 2599;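 active means inhibition above about 50% at the single tested dose, limit read from the data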
SENP8 block-1 = blocks the human protease SENP8; actives 1.2% (n = 330,000); inhibition, % at 10 µM; Q96LD8; purified SENP8, Z-RLRGG-aminoluciferin cleavage, luminescence; in the data active means inhibition above about 50%
Target sequence (Q96LD8 whole entry, looked up): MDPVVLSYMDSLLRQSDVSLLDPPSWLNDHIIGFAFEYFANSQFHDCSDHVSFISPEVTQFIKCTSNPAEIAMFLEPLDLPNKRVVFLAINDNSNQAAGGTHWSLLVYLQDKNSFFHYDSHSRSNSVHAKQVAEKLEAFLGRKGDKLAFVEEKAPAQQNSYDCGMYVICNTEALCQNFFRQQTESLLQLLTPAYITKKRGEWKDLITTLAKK
SENP7 block = inhibitors of human SENP7 protease; Q9BQF6; recombinant SENP7, Z-RLRGG-aminoluciferin luminescence, 40 min; inhibition, % at 5 µM; actives 1.5% (n = 330,000);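 active means inhibition above about 50% at the single test dose, limit read from the data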
SENP8 block-2 = blocks human SENP8 cleavage of Nedd8 substrate. recombinant SENP8, Nedd8 substrate fluorescence. inhibition, % at 20 µM. actives 0.64% (n = 360,000). AID 602440; in the data active means inhibition mostly above about 40%, no sharp cut-off; inactive means mostly below about 27%
SENP8 confirm = confirmation of human SENP8 protease inhibitors; inhibition, % at 12.5 µM; Recombinant SENP8, Z-RLRGG-aminoluciferin luminescence, 60 min; actives 40% (n = 6,200); shares compounds with SENP7 block;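 active means mean inhibition across replicates above about 50%, limit read from the data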
SENP6 confirm = confirmation of human SENP6 protease inhibitors; AID 488915; actives 58% (n = 6,200); recombinant SENP6, Z-RLRGG-aminoluciferin luminescence; inhibition, % at 12.5 µM; shares compounds with SENP7 block
SENP7 confirm = confirmation of human SENP7 protease inhibitors; recombinant SENP7, Z-RLRGG-aminoluciferin luminescence, 40 min; shares compounds with SENP7 block; inhibition, % at 12.5 µM; actives 69% (n = 6,200); AID 488917
Casp3 SENP sel = caspase-3 inhibition (SENP selectivity assay); shares compounds with SENP7 block; purified caspase-3, Z-DEVD-aminoluciferin luminescence, 60 min; inhibition, % at 12.5 µM; actives 60% (n = 6,200); AID 488918;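 active means mean inhibition above about 50%, limit read from the data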
Luc interf = counter-screen for SENP inhibitors: luminescence interference | shares compounds with SENP7 block | Pre-incubated SENP8/Z-RLRGG-aminoluciferin, luciferase luminescence interference | inhibition, % at 12.5 µM | actives 39% (n = 6,200);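 active means mean inhibition above about 50% when retested at one dose, limit read from the data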
Of the large screens only hits and unclear results are named; the others gave an inactive call (follow-up assays come after a bar, where shown).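 How the source made its calls, unless noted: active means mean inhibition above about 50% in the one-dose retest (limit read from the data); inactive means the rest.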

COC(=O)CCN(C(=O)c1cccc([N+](=O)[O-])c1)c1ccccn1	none
C(=N\Nc1nncc2ccccc12)/c1ccccc1	none
O=C(Nc1cccc(Cl)c1)Nc1ccccc1C(=O)NCc1ccco1	SENP6 block 73, SENP8 block-1 68, SENP7 block 76 | SENP8 confirm inactive | SENP6 confirm inactive | SENP7 confirm 96 | Casp3 SENP sel inactive | Luc interf inactive
CC(=O)N(C)c1ccc(NC(=S)NCC(C)C)cc1	none
O=[N+]([O-])c1ccc(NN=Cc2cccc3ccccc23)nc1	none (no result: SENP6 block, SENP8 block-1, SENP7 block)
COc1ccc(-c2coc3cc(O)c(OC)cc3c2=O)cc1	SENP7 block 53.4 | SENP8 confirm inactive | SENP6 confirm inactive | SENP7 confirm 74.7 | Casp3 SENP sel 75.0 | Luc interf 55.8
O=C(O)c1cccc2c(/C=N/Nc3ccccn3)c[nH]c12	SENP6 block 90, SENP8 block-1 88, SENP7 block 90 | SENP8 confirm 65 | SENP6 confirm 92 | SENP7 confirm 93 | Casp3 SENP sel 93 | Luc interf inactive
Cc1ccc(S(=O)(=O)N2CCOCC2)cc1NC(=O)COC(=O)Cn1c(C)csc1=O	none
Cc1cc(C2=NNC(=NC3CC3)SC2)c(C)n1-c1ccccc1F	SENP8 block-1 80 | SENP8 confirm inactive | SENP6 confirm 93 | SENP7 confirm 100 | Casp3 SENP sel 93 | Luc interf 60
O=C(Nc1ccc2c(c1)CCC2)Nc1ccccc1F	SENP6 block 96.4, SENP8 block-1 91.9, SENP7 block 99.2 | SENP8 confirm 69.3 | SENP6 confirm 95.4 | SENP7 confirm 101.8 | Casp3 SENP sel 92.3 | Luc interf 75.9
CCOCCCNS(=O)(=O)c1ccccc1	none
CC(=O)c1sc(N/N=C\c2ccccc2O)nc1C	SENP6 block 68, SENP8 block-1 56 | SENP8 confirm inactive | SENP6 confirm inactive | SENP7 confirm 82 | Casp3 SENP sel inactive | Luc interf inactive
CC(CC(=O)NCc1ccco1)S(=O)(=O)c1ccc2c(c1)CCN2C(=O)C1CC1 (stereo not given)	none
Cc1nn2c(=O)[nH]cnc2c1Cl	none (no result: SENP6 block, SENP8 block-1, SENP7 block)
COC(=O)c1ccccc1NC(=O)c1cccnc1	none
Cc1ccc(C2=NN(S(C)(=O)=O)C(c3cccs3)C2)cc1 (stereo not given)	SENP6 block 73.7, SENP8 block-1 53.6, SENP7 block 51.6 | SENP8 confirm 68.1 | SENP6 confirm 64.5 | SENP7 confirm 86.8 | Casp3 SENP sel 75.4 | Luc interf 66.7
O=C(NC(=S)Nc1ccc(S(=O)(=O)Nc2nccs2)cc1)c1cccc(F)c1	SENP6 block 63.1 | SENP8 confirm inactive | SENP6 confirm inactive | SENP7 confirm inactive | Casp3 SENP sel inactive | Luc interf inactive
CCOC(=O)C1=C(COC(=O)COc2ccc(Br)cc2)NC(=O)NC1C (stereo not given)	none
COc1ccccc1C(=O)Nc1ccc2c(c1)CCCN2C(=O)c1ccccc1	SENP6 block 90, SENP8 block-1 84, SENP7 block 84 | SENP8 confirm 85 | SENP6 confirm 82 | SENP7 confirm 95 | Casp3 SENP sel 85 | Luc interf 76
CN(C)c1ccc(N=Nc2ccc3ncccc3c2)cc1	none (no result: SENP6 block, SENP8 block-1, SENP7 block)
